From ChEMBL document CHEMBL2016531, “Identification of NAE Inhibitors Exhibiting Potent Activity in Leukemia Cells: Exploring the Structural Determinants of NAE Specificity” (ACS Med Chem Lett, 2011) come the findings set out here.

What is called pEC50 is −log10 of the EC50, conventionally taken in molar units. A low value points to a large EC50.

Assay [1] concerns K562. The assay can be described thus: Antiproliferative activity against human K562 cells after 72 hrs by CellTiter-Glo assay. It is filed as functional, cell-based. The following applies: K562, 72 h. Summed up:
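K562 leukemia cells exposed to increasing concentrations for 72 h; growth and viability read by CellTiter-Glo luminescence.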
In general terms: Cellular ATP, detected with luciferase, serves as a proxy for viable cell number.

For assay [2], the target named is Ubiquitin-like modifier-activating enzyme 5 (Homo sapiens) (UniProt Q9GZZ9). The assay can be described thus: Inhibition of human recombinant UBA5 assessed as inhibition of […]-UFM1 complex formation at 10 uM after 1.5 hrs by Western blot analysis. In short, it runs like this: (§1)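 Cell-free gel assay. Purified human recombinant E1 incubated with its matching Ub/Ubl and E2 in 50 mM HEPES pH 7.4, 5 mM MgCl2, 1–20 μM ATP. Inhibitor at 0, 0.001, 0.01, 0.1, 1 or 10 μM, 1.5 h at room temperature. Products resolved by SDS-PAGE, immunoblotted and detected by ECL; densitometry used for semiquantitation.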
Sequence of Ubiquitin-like modifier-activating enzyme 5 (Homo sapiens) (Q9GZZ9 whole entry): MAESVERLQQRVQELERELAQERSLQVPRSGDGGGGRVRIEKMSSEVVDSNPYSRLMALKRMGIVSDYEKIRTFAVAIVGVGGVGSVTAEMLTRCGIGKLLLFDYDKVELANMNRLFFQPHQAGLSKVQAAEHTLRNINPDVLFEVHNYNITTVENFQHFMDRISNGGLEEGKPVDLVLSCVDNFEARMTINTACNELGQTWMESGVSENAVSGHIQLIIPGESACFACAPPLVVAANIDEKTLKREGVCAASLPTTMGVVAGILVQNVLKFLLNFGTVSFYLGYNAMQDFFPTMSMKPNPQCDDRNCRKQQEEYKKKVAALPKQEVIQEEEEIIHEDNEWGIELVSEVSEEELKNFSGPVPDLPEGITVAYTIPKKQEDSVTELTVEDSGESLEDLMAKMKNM
For orientation: A western blot detects proteins with antibodies after separation by electrophoresis.

For assay [3], the target named is T1, NEDD8-activating enzyme E1 regulatory subunit (Homo sapiens) (UniProt Q13564).
T1 sequence (whole entry): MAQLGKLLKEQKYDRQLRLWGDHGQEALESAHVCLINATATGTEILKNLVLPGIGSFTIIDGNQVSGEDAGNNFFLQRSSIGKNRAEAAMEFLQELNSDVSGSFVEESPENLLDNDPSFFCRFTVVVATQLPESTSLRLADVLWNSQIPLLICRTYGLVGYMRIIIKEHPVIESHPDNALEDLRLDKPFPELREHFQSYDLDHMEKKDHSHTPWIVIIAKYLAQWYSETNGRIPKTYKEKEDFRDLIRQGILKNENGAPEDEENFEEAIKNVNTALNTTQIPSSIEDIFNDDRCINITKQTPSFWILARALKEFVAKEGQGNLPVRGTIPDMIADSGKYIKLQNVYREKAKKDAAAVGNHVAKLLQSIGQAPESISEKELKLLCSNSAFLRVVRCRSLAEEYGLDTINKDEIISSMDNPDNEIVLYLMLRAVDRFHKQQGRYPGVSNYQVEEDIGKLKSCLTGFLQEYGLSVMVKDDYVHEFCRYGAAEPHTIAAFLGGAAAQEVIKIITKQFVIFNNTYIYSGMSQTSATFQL
The assay can be described thus: Inhibition of APPBP1-mediated NEDD8 activation at […] after 1.5 hrs by Western blot analysis.

The species entered for assay [4] is Homo sapiens. The assay can be described thus: Inhibition of human recombinant NAE assessed as inhibition of NEDD8-UbcH12 complex formation at 0.001 to 10 uM after 1.5 hrs by Western blot analysis. Summed up: as §1
In assay [5] the target is SUMO-activating enzyme (Homo sapiens) (UniProt Q9UBE0+Q9UBT2). The assay can be described thus: Inhibition of human recombinant SAE1/2 assessed as inhibition of SUMO1-UbcH9 complex formation at 0.001 to 10 uM after 1.5 hrs by Western blot analysis. It is filed as protein-complex assay. In short, it runs like this: as §1
For assay [6], the target named is T2, NEDD8-activating enzyme E1 catalytic subunit (Homo sapiens) (UniProt Q8TBC4).
T2 sequence (whole entry): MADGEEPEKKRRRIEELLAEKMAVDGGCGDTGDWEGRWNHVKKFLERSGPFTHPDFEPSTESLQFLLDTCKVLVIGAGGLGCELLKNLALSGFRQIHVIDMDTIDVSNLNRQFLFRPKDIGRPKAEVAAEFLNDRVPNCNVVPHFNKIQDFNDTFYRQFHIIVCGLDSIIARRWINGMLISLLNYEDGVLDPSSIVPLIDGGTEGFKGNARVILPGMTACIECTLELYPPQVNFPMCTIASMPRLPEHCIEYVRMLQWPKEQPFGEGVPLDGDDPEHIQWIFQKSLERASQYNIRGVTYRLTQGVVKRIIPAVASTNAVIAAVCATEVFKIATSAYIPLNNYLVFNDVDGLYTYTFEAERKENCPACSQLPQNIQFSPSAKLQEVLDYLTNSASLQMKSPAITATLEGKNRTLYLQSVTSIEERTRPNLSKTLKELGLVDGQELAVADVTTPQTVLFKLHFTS
The assay can be described thus: Inhibition of UBA3-mediated NEDD8 activation at […] after 1.5 hrs by Western blot analysis.

The species entered for assay [7] is Homo sapiens. The assay can be described thus: Inhibition of human recombinant UAE assessed as inhibition of UbcH6-Ub complex formation at 0.001 to 10 uM after 1.5 hrs by Western blot analysis. In short, it runs like this:
as §1

pEC50: −log10 of the molar value. The source made the active and inactive calls. The rule behind the calls is not given here.

With `NS(=O)(=O)OC[C@H]1O[C@@H](n2cnc3c(N[C@H]4CCc5ccccc54)ncnc32)[C@H](O)[C@@H]1O`, the pEC50 in assay [1] was 6.90. Moreover, in assay [2], the inhibition entry is “inactive”. Further, the inhibition entry in assay [3], in assay [4], in assay [5], in assay [6] and in assay [7] was “Active” each time.
